The target of data set [1] is T1, interaction between NHP2L1 and U4 5′SL (Homo sapiens, UniProt P55769).
T1 sequence (P55769 1-128): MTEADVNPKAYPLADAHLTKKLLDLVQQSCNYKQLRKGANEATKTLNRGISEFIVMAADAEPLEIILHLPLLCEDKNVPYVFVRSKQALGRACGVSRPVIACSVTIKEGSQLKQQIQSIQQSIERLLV
Description: TR-FRET HTS assay of NHP2L1-U4 interaction. In kind it is binding. Particulars: for potency in dose response screening (IC50 ranking): dose responsive analysis, ten 1:3 dilutions, TR-FRET; for disruption of the interaction of U4 and NHP2L1: TR-FRET dose response, camptothecin derivatives.

Data set [2] relates to U4 5′ SL. The data set is described as follows: Surface plasmon resonance, immobilized U4 5′SL. Format: binding. The settings on record: max 50μM, OneStep gradient injection, 20° C. For orientation: In SPR one partner is held on a chip, and binding of the other changes the refractive index at the surface.
For data set [3], the target named is T2, NHP2L1 protein (Homo sapiens, UniProt P55769).
T2 sequence (P55769 1-128): T1 sequence (P55769 1-128)
Description: Surface plasmon resonance, immobilized NHP2L1. In kind it is binding. Particulars: max 50μM, OneStep gradient injection, 20° C.

For data set [4], the system named is U4 5′ SL. Description: 1D NMR titration of U4 5′SL. Format: binding. The settings on record: U4:topotecan 1:0 to 1:10. In short, it runs like this:
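Solution NMR at pH 5.0 (100 mM NaCl, 100 mM sodium phosphate, 10% D2O, 2% DMSO-d6). U4 5′SL at 100 μM with increasing test compound, monitored by 1D and 2D [1H,1H] TOCSY (60 ms mixing) and NOESY (100 ms mixing) spectra.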

Data set [5] deals with T3, NHP2L1 U4 complex (Homo sapiens, UniProt P55769).
T3 sequence (P55769 1-128): T1 sequence (P55769 1-128)
The data set is described as follows: NMR of NHP2L1-U4 complex with topotecan. In kind it is binding. A digest of the protocol: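 15N-labelled NHP2L1 was premixed 1:1 with unlabelled U4 5′SL in pH 5.0 phosphate buffer (100 mM NaCl, 10% D2O, 2% DMSO-d6), with backbone assigned from HNCA/HNCACB. Chemical shift perturbations were read from 2D [15N,1H] HSQC/TROSY at 64 scans, and at 400 scans for the 1:1:20 TROSY.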

The target in data set [6] is T3, NHP2L1 U4 complex. The data set is described as follows: Electrophoretic gel mobility shift assay. Format: binding. Particulars: topotecan 0.2, 2, 20, 200 μM. In short, it runs like this: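 Recombinant NHP2L1 (E. coli BL21(DE3), Ni-chelate then gel filtration) plus biotinylated U4 5′SL, ±test compound, 45 min at room temperature in 20 mM Tris-HCl pH 7.6, 150 mM NaCl, 0.1% Triton X-100, 2 mM DTT, 0.5 g/L tRNA. Run on 6% retardation gel, 0.5× TBE, 100 V, 60 min, then nylon transfer and chemiluminescent detection. Shifted band quantified by densitometry as % of complex without compound.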

Data set [7] deals with pre-mRNA splicing (pTN23 reporter) in HEK293 cells. The data set is described as follows: pTN23 splicing reporter assay. In kind it is cell-based, Human. The settings on record: HEK293, topotecan 250nM, 24 hours. (In general: A reporter such as luciferase makes a cellular process visible.)
In data set [8] the target is T4, NHP2L1 (15.5K), His-tagged (UniProt P55769 1-128).
T4 sequence: T1 sequence (P55769 1-128)
Description: TR-FRET. On the technique in general: In TR-FRET formats the signal depends on donor and acceptor labels being close together.

Where a name gives a salt, the structure may show the parent alone.

For `CC[C@@]1(O)C(=O)OCc2c1cc1n(c2=O)Cc2cc3cc(O)ccc3nc2-1` [10-OH-(S)-camptothecin], in data set [1], the “potency in dose response screening (IC50 ranking)” value (“potency in dose response screening” for short) was “among the most potent inhibitors”.
Consider `CC[C@@]1(O)C(=O)OCc2c1cc1n(c2=O)Cc2cc3c(CNC)c(O)ccc3nc2-1` [N-demethyl-topotecan, N-Desmethyl topotecan], for which the “disruption of the interaction of U4 and NHP2L1” value (“disruption” for short) in data set [1] is “able to disrupt the interaction of U4 and NHP2L1”.
As to `CCc1c2c(nc3ccc(O)cc13)-c1cc3c(c(=O)n1C2)COC(=O)[C@]3(O)CC` [SN-38], in data set [1], the “disruption” value is “able to disrupt the interaction of U4 and NHP2L1”; the “potency in dose response screening” value is given as “among the most potent inhibitors”.
For `CC[C@@]1(O)C(=O)OCc2c1cc1n(c2=O)Cc2cc3ccccc3nc2-1` [camptothecin, (S)-camptothecin], in data set [1], the “disruption” value is “less effective at disrupting the NHP2L1 and U4 interaction”.
On to `CCc1c2c(nc3ccc(OC(=O)N4CCC(N5CCCCC5)CC4)cc13)-c1cc3c(c(=O)n1C2)COC(=O)[C@]3(O)CC` [irinotecan], for which, in data set [1], the “disruption” value is “less effective at disrupting the NHP2L1 and U4 interaction”.
For the molecule `CC[C@@]1(O)C(=O)OCc2c1cc1n(c2=O)Cc2cc3c(CN(C)C)c(O)ccc3nc2-1` [topotecan hydrochloride], the inhibition (usually the percentage by which the read-out fell short of the control) at 15 µM in data set [1] (read-out: percentage of inhibition in primary screening) came to 81.6%.
On to `CC[C@@]1(O)C(=O)OCc2c1cc1n(c2=O)Cc2cc3c(CN(C)C)c(O)ccc3nc2-1` [topotecan, Topotecan], for which the “binding to U4 by SPR” value in data set [2] is given as “binds to U4 in a time-dependent manner”. In addition, the “binding to NHP2L1 by SPR” value in data set [3] is reported as “markedly less binding to NHP2L1”. Further, in data set [4], the “binding to U4 5′ SL by 1D NMR” value is given as “binding of topotecan to U4 5′ SL was confirmed”. The “direct binding to NHP2L1-U4 complex by 1D NMR” value in data set [5] (1D spectrum of complex) is “able to directly bind to the NHP2L1-U4 complex”. In data set [5] (NHP2L1:U4:topotecan 1:1:20 (2mM topotecan)), the “displacement of NHP2L1 from U4 by 2D NMR” value is “displaces NHP2L1 from U4 only at high concentrations”. In data set [1], the “disruption” value is “able to disrupt the interaction of U4 and NHP2L1”; the “potency in dose response screening” value is recorded as “among the most potent inhibitors”. Besides, the “inhibition of NHP2L1-U4 5′SL shift” value in data set [6] is on record as “greater inhibition with increasing concentrations”. Moreover, the “splicing efficiency (ratio of luciferase to β-galactosidase activities)” value in data set [7] (p<0.001) is on record as “significantly decreased splicing efficiency”. Also, the β-galactosidase activities entry in data set [7] (p=0.4) is “without changing significantly β–galactosidase activities”.
As to AUCGUAGCCAAUGAGGUUUAUCCGAGGCGCGAU (structured_RNA) [Cy5-U4 5'SL], the Kd (usually the free concentration of one partner at which half of the binding sites on the other are occupied at equilibrium, for simple one-to-one binding) in data set [8] is 0.68 nM.

The values above are taken from PMC5783296 (SLAS discovery : advancing life sciences R & D, 2017).
